In brackets after ≈: the same amount, converted by molar mass. Activity calls are given as the source filed them. No cut-off for these calls is given here.
Columns and labels:
[1] = test system: Mycolicibacterium smegmatis; assay: Antimycobacterial activity against Mycobacterium smegmatis mc2155 assessed as inhibition of bacterial growth incubated for 48 hrs by broth microdilution method; format: functional; details: MC2 155
[2] = test system: Mycobacterium tuberculosis; assay: Antimycobacterial activity against replicating Mycobacterium tuberculosis H37Rv assessed as inhibition of bacterial growth incubated for 7 days by MABA assay; format: functional; details: time 7 day
[3] = test system: Mycobacterium tuberculosis; assay: Antimycobacterial activity against non-replicating Mycobacterium tuberculosis H37Rv expressing pFCA-LuxAB assessed as bacterial growth inhibition incubated for 10 days under anerobic condition by low oxygen recovery assay; format: functional; details: 240 h, time 10 day
[4] = Cytotoxicity against human PBMC assessed as reduction in cell growth after 72 hrs by MTT assay; format: tissue-based
[5] = test system: Mycobacterium tuberculosis; assay: Antimycobacterial activity against replicating Mycobacterium tuberculosis H37Ra assessed as inhibition of bacterial growth incubated for 7 days by MABA assay; format: functional; details: time 7 day
[6] = test system: Mycobacterium tuberculosis; assay: Antimycobacterial activity against Mycobacterium tuberculosis H37Rv ATCC 27294 assessed as inhibition of bacterial growth by agar plate dilution method; format: functional
Summary of the method: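 MIC determined by agar plate dilution method; isoniazid and rifampin run as references.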

[7] = test system: Mycobacterium tuberculosis; assay: Inhibition of mycolic acid biosynthesis in Mycobacterium tuberculosis H37Ra assessed as reduction in alfa-mycolate production at 5XMIC incubated for 7 days by TLC analysis; format: functional; details: time 7.0 day
[8] = test system: Mycobacterium tuberculosis; assay: Inhibition of mycolic acid biosynthesis in Mycobacterium tuberculosis H37Ra assessed as reduction in methoxy-mycolate production at 5XMIC incubated for 7 days by TLC analysis; format: functional; details: time 7 day
[9] = Inhibition of Mycobacterium smegmatis mc2155 menG assessed as inhibition of 2-methyl-3-(3,7,11-trimethyldodeca-2,6,10-trienyl)naphthalene-1,4-dione formation using 2-(3,7,11-trimethyldodeca-2,6,10-trienyl)naphthalene-1,4-dione as substrate incubated for 3 hrs in presence of SAM by HPLC analysis; set-up: species or system Mycolicibacterium smegmatis MC2 155
[10] = test system: Mycobacterium tuberculosis; assay: Inhibition of mycolic acid biosynthesis in Mycobacterium tuberculosis H37Ra assessed as reduction in keto-mycolate production at 5XMIC incubated for 7 days by TLC analysis; format: functional; details: time 7.0 day
[11] = Inhibition of Mycobacterium tuberculosis H37Ra menG assessed as inhibition of 2-methyl-3-(3,7,11-trimethyldodeca-2,6,10-trienyl)naphthalene-1,4-dione formation using 2-(3,7,11-trimethyldodeca-2,6,10-trienyl)naphthalene-1,4-dione as substrate incubated for 3 hrs in presence of SAM by HPLC analysis

Q: Which results are given for `CCCCCCCC(=O)Oc1cccc(Nc2nc3ccccc3c(=O)o2)c1`?
A: MIC [1]: > 100 µg/mL; MIC [2]: > 100 µg/mL; MIC [3]: > 100 µg/mL; IC50 [4]: 190 µg/mL (≈ 499 µM); MIC [5]: > 100 µg/mL

Q: Which MIC [1] does the source give for `COc1ccc(C(=O)OCCCOc2cccc(Nc3nc4ccccc4c(=O)o3)c2)cc1` here?
A: > 100 µg/mL

Q: What about the MIC [2] of the same molecule?
A: 9.71 µg/mL (≈ 21.7 µM)

Q: And the MIC [3]?
A: 40 µg/mL (≈ 89.6 µM)

Q: What about the IC50 [4] of the same molecule?
A: 162 µg/mL (≈ 364 µM)

Q: What about the MIC [5] of the same molecule?
A: 8.16 µg/mL (≈ 18.3 µM)

Q: Which results are given for `CCCCCCCCOc1ccc(C(=O)OCCCOc2cccc(Nc3nc4ccccc4c(=O)o3)c2)cc1`?
A: MIC [1]: 12.5 µg/mL (≈ 23 µM); MIC [2]: 12.4 µg/mL (≈ 22.8 µM); MIC [3]: 18.9 µg/mL (≈ 34.8 µM); IC50 [4]: 154 µg/mL (≈ 283 µM); MIC [5]: 16.2 µg/mL (≈ 29.8 µM)

Q: For `CCCCCCCCCCOc1ccc(C(=O)OCCCOc2cccc(Nc3nc4ccccc4c(=O)o3)c2)cc1`, which MIC [1] is on record?
A: 100 µg/mL (≈ 175 µM)

Q: What about the MIC [2] of the same molecule?
A: 32.1 µg/mL (≈ 56.1 µM)

Q: What about the MIC [3] of the same molecule?
A: 45.1 µg/mL (≈ 78.7 µM)

Q: What about the IC50 [4] of the same molecule?
A: 173 µg/mL (≈ 303 µM)

Q: What about the MIC [5] of the same molecule?
A: 38 µg/mL (≈ 66.4 µM)

Q: Which MIC [1] does the source give for `NNC(=O)c1ccncc1` [ISONIAZID] here?
A: 6.1 µg/mL (≈ 44.5 µM)

Q: What about the MIC [2] of the same molecule?
A: 0.43 µg/mL (≈ 3.14 µM)

Q: What about the MIC [3] of the same molecule?
A: > 128 µg/mL

Q: And the IC50 [4]?
A: 71.7 µg/mL (≈ 523 µM)

Q: And the MIC [5]?
A: 0.3 µg/mL (≈ 2.19 µM)

Q: What about the MIC [6] of the same molecule?
A: 0.4 µg/mL (≈ 2.92 µM)

Q: For `CCCCCCC(=O)Oc1cccc(Nc2nc3ccccc3c(=O)o2)c1`, which MIC [1] is on record?
A: 50 µg/mL (≈ 136 µM)

Q: And the MIC [2]?
A: > 100 µg/mL

Q: And the MIC [3]?
A: > 100 µg/mL

Q: What about the IC50 [4] of the same molecule?
A: 176 µg/mL (≈ 481 µM)

Q: What about the MIC [5] of the same molecule?
A: > 100 µg/mL

Q: For `CCCCCCCC/C=C/CCCCCCCCOc1ccc(C(=O)OCCCOc2cccc(Nc3nc4ccccc4c(=O)o3)c2)cc1`, which MIC [1] is on record?
A: 12.5 µg/mL (≈ 18.3 µM)

Q: And the MIC [2]?
A: 18.7 µg/mL (≈ 27.4 µM)

Q: And the MIC [3]?
A: 35.9 µg/mL (≈ 52.6 µM)

Q: And the IC50 [4]?
A: 150 µg/mL (≈ 219 µM)

Q: What about the MIC [5] of the same molecule?
A: 19.6 µg/mL (≈ 28.7 µM)

Q: For `CCCCC(=O)Oc1cccc(Nc2nc3ccccc3c(=O)o2)c1`, which MIC [1] is on record?
A: > 100 µg/mL

Q: What about the MIC [2] of the same molecule?
A: > 100 µg/mL

Q: And the MIC [3]?
A: > 100 µg/mL

Q: And the IC50 [4]?
A: 201 µg/mL (≈ 595 µM)

Q: And the MIC [5]?
A: > 100 µg/mL

Q: For `CCC(=O)Oc1cccc(Nc2nc3ccccc3c(=O)o2)c1`, which MIC [1] is on record?
A: 100 µg/mL (≈ 322 µM)

Q: What about the MIC [2] of the same molecule?
A: > 100 µg/mL

Q: What about the MIC [3] of the same molecule?
A: 98.5 µg/mL (≈ 317 µM)

Q: And the IC50 [4]?
A: 180 µg/mL (≈ 579 µM)

Q: What about the MIC [5] of the same molecule?
A: > 100 µg/mL

Q: With `CCCCCC(=O)Oc1cccc(Nc2nc3ccccc3c(=O)o2)c1` as the molecule, how does the MIC [1] read?
A: > 100 µg/mL

Q: And the MIC [2]?
A: > 100 µg/mL

Q: And the MIC [3]?
A: > 100 µg/mL

Q: And the IC50 [4]?
A: 186 µg/mL (≈ 529 µM)

Q: What about the MIC [5] of the same molecule?
A: > 100 µg/mL

Q: Which inhibition [7] does the source give for `CCCCCCOc1ccc(C(=O)OCCCOc2cccc(Nc3nc4ccccc4c(=O)o3)c2)cc1` here?
A: Active

Q: And the MIC [1]?
A: 6.3 µg/mL (≈ 12.2 µM)

Q: And the MIC [2]?
A: 6.12 µg/mL (≈ 11.8 µM)

Q: And the “inhibition (INH)” value [8]?
A: 61%

Q: What about the IC50 [9] of the same molecule?
A: 16.33 µg/mL

Q: And the MIC [3]?
A: 5.32 µg/mL (≈ 10.3 µM)

Q: And the inhibition [10]?
A: Active

Q: And the IC50 [11]?
A: 13.53 µg/mL

Q: And the IC50 [4]?
A: 123 µg/mL (≈ 238 µM)

Q: What about the MIC [5] of the same molecule?
A: 5.83 µg/mL (≈ 11.3 µM)

Q: With `CCCCCCCOc1ccc(C(=O)OCCCOc2cccc(Nc3nc4ccccc4c(=O)o3)c2)cc1` as the molecule, how does the MIC [1] read?
A: > 100 µg/mL

Q: What about the MIC [2] of the same molecule?
A: > 100 µg/mL

Q: What about the MIC [3] of the same molecule?
A: > 100 µg/mL

Q: And the IC50 [4]?
A: 181 µg/mL (≈ 341 µM)

Q: And the MIC [5]?
A: > 100 µg/mL

Q: For `CCCC(=O)Oc1cccc(Nc2nc3ccccc3c(=O)o2)c1`, which MIC [1] is on record?
A: > 100 µg/mL

Q: What about the MIC [2] of the same molecule?
A: > 100 µg/mL

Q: What about the MIC [3] of the same molecule?
A: > 100 µg/mL

Q: What about the IC50 [4] of the same molecule?
A: 199 µg/mL (≈ 615 µM)

Q: What about the MIC [5] of the same molecule?
A: > 100 µg/mL

Q: For `CCCCCCCCCOc1ccc(C(=O)OCCCOc2cccc(Nc3nc4ccccc4c(=O)o3)c2)cc1`, which MIC [1] is on record?
A: 50 µg/mL (≈ 89.5 µM)

Q: And the MIC [2]?
A: 41.8 µg/mL (≈ 74.9 µM)

Q: And the MIC [3]?
A: 31 µg/mL (≈ 55.6 µM)

Q: What about the IC50 [4] of the same molecule?
A: 169 µg/mL (≈ 303 µM)

Q: What about the MIC [5] of the same molecule?
A: 37.1 µg/mL (≈ 66.5 µM)

Q: With `CCCOc1ccc(C(=O)OCCCOc2cccc(Nc3nc4ccccc4c(=O)o3)c2)cc1` as the molecule, how does the MIC [1] read?
A: 12.5 µg/mL (≈ 26.3 µM)

Q: What about the MIC [2] of the same molecule?
A: 11.7 µg/mL (≈ 24.7 µM)

Q: And the MIC [3]?
A: 15.3 µg/mL (≈ 32.2 µM)

Q: And the IC50 [4]?
A: 145 µg/mL (≈ 306 µM)

Q: And the MIC [5]?
A: 10 µg/mL (≈ 21.1 µM)

— ChEMBL document CHEMBL4706595, “1,3-Oxazine-2-one derived dual-targeted molecules against replicating and non-replicating forms of Mycobacterium tuberculosis” (Eur J Med Chem, 2020)
